Legend:
Assay type in all cases: biochemical
Soluble CD73 = biological target: T1, Soluble CD73 (Homo sapiens, UniProt P21589); assay: CD73 assay with [2,8-3H]AMP
T1 sequence (P21589 27-549 limits assumed): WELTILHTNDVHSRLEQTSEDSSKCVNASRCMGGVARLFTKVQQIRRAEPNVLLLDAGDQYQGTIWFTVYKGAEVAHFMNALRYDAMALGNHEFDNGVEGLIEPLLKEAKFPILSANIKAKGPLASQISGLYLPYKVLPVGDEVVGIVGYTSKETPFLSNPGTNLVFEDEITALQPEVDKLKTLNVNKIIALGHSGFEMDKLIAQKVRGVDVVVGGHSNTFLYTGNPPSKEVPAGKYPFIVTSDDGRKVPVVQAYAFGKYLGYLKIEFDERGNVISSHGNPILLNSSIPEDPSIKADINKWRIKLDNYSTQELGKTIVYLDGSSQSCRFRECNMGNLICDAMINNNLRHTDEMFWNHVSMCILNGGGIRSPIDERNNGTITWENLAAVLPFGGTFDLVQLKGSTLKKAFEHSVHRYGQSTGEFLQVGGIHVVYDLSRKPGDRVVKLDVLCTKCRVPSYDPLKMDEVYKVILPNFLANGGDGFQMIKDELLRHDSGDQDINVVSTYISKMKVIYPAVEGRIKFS
In short: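 A dilution series of test compound was incubated with soluble human CD73 (0.09 µg/mL) and 5.0 µM [2,8-3H]AMP in 25 mM Tris, 140 mM NaCl, 25 mM NaH2PO4, pH 7.4. Incubation ran 25 min at 37°C with shaking. Cold LaCl3/sodium acetate buffer (pH 4.0) precipitated phosphate and unconverted AMP over 30 min on ice. Samples were filtered through GF/B filters and the filtrate collected.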

NTPDase8 = biological target: T2, NTPDase8 (Homo sapiens, UniProt Q5MY95); assay: Malachite green assay, NTPDase8 in COS-7 cell membranes
T2 sequence (Q5MY95 1-495): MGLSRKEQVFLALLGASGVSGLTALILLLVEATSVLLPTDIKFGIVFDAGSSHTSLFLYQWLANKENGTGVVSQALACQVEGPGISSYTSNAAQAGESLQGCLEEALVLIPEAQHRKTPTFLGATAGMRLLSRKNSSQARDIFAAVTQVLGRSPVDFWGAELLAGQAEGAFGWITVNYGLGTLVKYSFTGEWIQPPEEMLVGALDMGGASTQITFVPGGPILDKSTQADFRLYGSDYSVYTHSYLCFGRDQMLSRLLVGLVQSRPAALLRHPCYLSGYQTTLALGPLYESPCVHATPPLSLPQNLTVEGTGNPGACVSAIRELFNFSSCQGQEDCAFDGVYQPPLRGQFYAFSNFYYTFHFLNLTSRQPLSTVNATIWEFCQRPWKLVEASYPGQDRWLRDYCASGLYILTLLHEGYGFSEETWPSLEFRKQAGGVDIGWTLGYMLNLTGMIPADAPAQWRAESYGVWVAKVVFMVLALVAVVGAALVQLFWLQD
In short: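 Human NTPDase2, -3 or -8 was expressed in COS-7 membranes (ca. 100 ng protein, adjusted for 10–20% substrate conversion). Enzyme was preincubated 5 min at 37°C with test compound (50 µM single point, or 0.1–300 µM for curves). It was then incubated 15 min at 37°C with 100 µM ATP in HEPES/CaCl2/MgCl2, pH 7.4, ≤2% DMSO. Malachite green absorbance at 600 nm was corrected by a denatured-enzyme blank; n=3.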

human CD39 = biological target: T3, human CD39 (Homo sapiens, UniProt P49961); assay: CE-UV
T3 sequence (P49961 1-510): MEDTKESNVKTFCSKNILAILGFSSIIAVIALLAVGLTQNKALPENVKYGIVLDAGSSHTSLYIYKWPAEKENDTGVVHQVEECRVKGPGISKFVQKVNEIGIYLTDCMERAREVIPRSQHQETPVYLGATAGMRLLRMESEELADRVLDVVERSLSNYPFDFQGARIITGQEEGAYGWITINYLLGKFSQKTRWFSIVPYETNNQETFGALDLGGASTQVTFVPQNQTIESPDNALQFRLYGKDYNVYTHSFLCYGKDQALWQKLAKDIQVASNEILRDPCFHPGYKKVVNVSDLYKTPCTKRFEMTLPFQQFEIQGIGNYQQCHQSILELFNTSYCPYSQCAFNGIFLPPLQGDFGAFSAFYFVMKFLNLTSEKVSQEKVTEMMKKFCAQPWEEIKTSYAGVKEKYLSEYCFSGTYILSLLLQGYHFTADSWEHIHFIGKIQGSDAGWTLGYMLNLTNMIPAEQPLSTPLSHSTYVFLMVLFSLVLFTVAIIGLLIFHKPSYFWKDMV
In short: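 Recombinant human CD39 (COS-7 membranes) was incubated with test compound (0.1–300 µM) and 100 µM ATP. Buffer: 10 mM HEPES, 2 mM CaCl2, 1 mM MgCl2, pH 7.4; 30 min at 37°C. Reactions were stopped by heating 10 min at 90°C. ATP, ADP and AMP were separated by capillary electrophoresis with UV detection.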

NPP4 = biological target: T4, NPP4 (Homo sapiens, UniProt Q9Y6X5); assay: NPP4 assay
T4 sequence (Q9Y6X5 16-407 limits assumed): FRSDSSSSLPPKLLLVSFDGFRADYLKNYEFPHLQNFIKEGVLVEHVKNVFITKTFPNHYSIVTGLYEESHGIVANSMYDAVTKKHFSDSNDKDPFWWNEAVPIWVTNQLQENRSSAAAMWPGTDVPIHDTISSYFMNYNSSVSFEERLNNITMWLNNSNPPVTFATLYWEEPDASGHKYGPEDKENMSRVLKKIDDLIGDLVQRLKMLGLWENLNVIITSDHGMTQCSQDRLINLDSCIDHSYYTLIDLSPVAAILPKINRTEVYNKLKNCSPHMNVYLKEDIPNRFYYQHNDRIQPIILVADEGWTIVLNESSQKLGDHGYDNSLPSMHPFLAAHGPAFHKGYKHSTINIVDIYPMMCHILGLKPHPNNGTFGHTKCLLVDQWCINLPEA
In short: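 Purified soluble NPP4 (1200 ng, Sf9-expressed) was incubated with 50 µM test compound, 2% DMSO and 300 µM diadenosine tetraphosphate. Buffer: 10 mM HEPES, 2 mM CaCl2, 1 mM MgCl2, pH 8.0; 90 min at 37°C with shaking. The reaction was heat-stopped (90°C, 5 min) and chilled on ice. Product ATP was quantified by capillary electrophoresis.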

[1] = read-out: % inhibition at 50 µM

- IC50 (Soluble CD73): > 50 µM
- inhibition at 50 µM (Soluble CD73; [1]): 33%
- IC50 (NTPDase8): 20.3 ± 1.5 µM
- IC50 (human CD39): 13.7 ± 0.6 µM
- IC50 (NPP4): > 50 µM
- inhibition at 50 µM (NPP4; [1]): 15%
SMILES: Cc1cc(Nc2ncc(Cl)c(Nc3ccccc3S(=O)(=O)C(C)C)n2)c(OC(C)C)cc1C1CCNCC1 [ceritinib, Ceritinib]

Source: PMC9394215 (Journal for Immunotherapy of Cancer, 2022)
